Measured values as given in PubChem BioAssay AID720543 (The Scripps Research Institute Molecular Screening Center, 2013).
Screen size: about 370,000 compounds; about 2,000 (0.54%) were called active.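 The calls were made as follows: active = inhibition exceeding the mean over every tested compound plus 3 SD (cut at about 30% in these data); inactive = the rest.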 For the sample, actives were picked, then their nearest neighbours and some compounds at random.

Target: (Lyso)-N-acylphosphatidylethanolamine lipase (Mus musculus) (UniProt Q8VD66)
Assay: mouse ABHD4 hydrolase activity blockers – biochemical, fluorescence polarization, primary screen (AID 720543);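 also: 0% = plate median of compound wells and 100% = S159A mutant with DMSO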
Conditions: purified mABHD4, FP-Rh probe fluorescence polarization; at 8.92 µM; active compounds read high
Summary of the method: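 Test system: mABHD4 protein | Buffer or medium: HEPES pH 7.0 buffer, 150 mM NaCl, 0.01% Pluronic F-127 | Probe or stimulus: FP-Rh fluorescent activity-based probe, added after compound pre-incubation | Timing: Pre-incubation 45 min, probe exposure 60 min, at 25 °C | Technique: Fluorescence polarization, excitation 525 nm, emission 598 nm, BODIPY TMR filters | Repeats: Single well per compound (singlicate)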

(Lyso)-N-acylphosphatidylethanolamine lipase (Mus musculus), sequence (Q8VD66 whole entry, looked up): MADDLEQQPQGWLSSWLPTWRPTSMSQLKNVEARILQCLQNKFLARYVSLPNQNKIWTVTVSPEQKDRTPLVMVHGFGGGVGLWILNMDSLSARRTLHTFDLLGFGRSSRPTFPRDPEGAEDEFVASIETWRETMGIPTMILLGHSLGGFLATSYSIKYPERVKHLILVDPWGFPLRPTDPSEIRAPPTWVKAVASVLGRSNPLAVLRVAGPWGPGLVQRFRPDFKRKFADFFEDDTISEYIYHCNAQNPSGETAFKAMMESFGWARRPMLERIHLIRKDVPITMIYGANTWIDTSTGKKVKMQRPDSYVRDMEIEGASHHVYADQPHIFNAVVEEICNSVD

| Compound | inhibition |
| --- | --- |
| COc1cc(/C=C/C(=O)O)cc(S(=O)(=O)Nc2ccccc2C(=O)NCCc2ccccc2)c1OC | 6.19% (inactive) |
| CC(=O)C1=C(C)NC(=O)NC1c1cc(Br)ccc1OCC#N (configuration not stated) | 4.75% (inactive) |
| C#CCCN([C@H](C(=O)OC)C(C)C)S(=O)(=O)c1ccc(F)cc1Br | -7.15% (inactive) |
| COC(=O)Cc1cc(=O)oc2c(C)c(O)ccc12 | -0.82% (inactive) |
| CCn1c(/C=C/Nc2ccccc2)[n+](CC)c2ccc(C(=O)OCC(F)(F)F)cc21 | -4.64% (inactive) |
| CCOC(=O)C1=C(C)NC(SC)=NC1c1ccccc1 (configuration not stated) | 4.01% (inactive) |
| Cc1cc(C)c2nc3nc(C)cc(C)c3c(N)c2c1 | -1.05% (inactive) |
| CCCOc1cccc(C(=O)Nc2nnn(CCC)n2)c1 | 7.16% (inactive) |
| COc1cccc(CNC(=O)[C@H]2CCCN2C(=O)[C@H]2CCCN2C(=O)c2cc(F)cc(F)c2)c1 | 1.83% (inactive) |
| O=C(NC(=S)Nc1ccc(Cl)c(C(=O)O)c1)c1cncc(Br)c1 | -0.66% (inactive) |
| O=[N+]([O-])/C=C/c1ccc2c(ccn2Cc2ccccc2)c1 | -15% (inactive) |
| Cc1cc(C)c(S(=O)(=O)NN=C2c3ccccc3[C@H]3Cc4csc[n+]4[C@@H]23)c(C)c1 | 33.3% (active) |
| CNc1[nH]ncc1[N+](=O)[O-] | 7.62% (inactive) |
| CCOc1ccc2sc(NS(=O)(=O)c3ccc(N)cc3)nc2c1 | 16.3% (inactive) |
| O=C(c1cccc(C(F)(F)F)c1)N1CC[C@H]2[C@H](CCCN2Cc2cc(F)cc(F)c2)C1 | -3.78% (inactive) |
| CO[C@@H]1CN(C)C(=O)c2cc(NC(=O)C3CC3)ccc2OC[C@H](C)N(C(=O)CN2CCOCC2)C[C@@H]1C | -0.34% (inactive) |
| COC(=O)c1ccc(CN(c2ccccc2OC)S(=O)(=O)c2cccs2)o1 | 4.33% (inactive) |
| C[C@H](C(=O)N(C)c1ccccc1)[C@@H](O)c1ccc(Cl)cc1 | 0.42% (inactive) |
| CCc1ccccc1NC(=S)Nc1cc(OC)c(NC(=O)C(C)C)cc1OC | 33.4% (active) |
| COC(=O)c1ccc(COc2cc([N+](=O)[O-])cc3cccnc23)cc1 | 6.05% (inactive) |
| COc1ccc(Br)cc1/C=N/Nc1ccc(Cl)c(C(=O)O)c1 | 40.3% (active) |
| O=C1CCN(C(=O)Nc2ccccc2)N1 | 6.15% (inactive) |

| Compound | inhibition |
| --- | --- |
| O=C(c1cccnc1)N(c1cc2sc(=O)oc2c2ccccc12)S(=O)(=O)c1ccccc1 | 61.7% (active) |
| O=C(N[C@@H]1C/C=C\C[C@@H](CC(=O)N(CCO)Cc2ccccc2)C(=O)N[C@H](Cc2ccccc2)COC1=O)OCC1c2ccccc2-c2ccccc21 | 7.4% (inactive) |
| Cc1sc2nc(SCC(=O)c3ccc(O)c(O)c3)n(Cc3ccco3)c(=O)c2c1C | 4.55% (inactive) |
| CCN1CCN(C(=O)CN(C)S(=O)(=O)c2ccc3ccccc3c2)CC1 | 4.18% (inactive) |
| CCC1(CC)NC(=O)N(CC(=O)OCC(=O)Nc2ccc(C(F)(F)F)cc2)C1=O | -3.48% (inactive) |
| Cc1cc(=O)n2[nH]c(-c3sccc3-n3c(C)ccc3C)cc2n1 | 16.4% (inactive) |
| Cc1nn(C)cc1N1C(=O)c2cccc3c(N)ccc(c23)C1=O | 35.3% (active) |
| Cc1ccc(C)c(NS(=O)(=O)c2ccc(OCC(=O)NCc3cccnc3)cc2)c1 | -3.89% (inactive) |
| COCCCNC(NC(=O)c1ccc(C)cc1)C(Cl)(Cl)Cl (configuration not stated) | -5.04% (inactive) |
| COC(=O)CC1CCc2cc(C)cc(C(CC(C)C)NC(=O)[C@H](CC(C)C)NC(=O)OCc3ccccc3)c2O1 (some centres not stated) | 1.24% (inactive) |
| CC(C)(C)c1ccc(C(=O)Nc2cc(Cl)c(Br)cc2C(=O)O)cc1 | -156% (inactive) |
| Cc1c(CC(=O)N2CCN(C(=O)C3COc4ccccc4O3)CC2)c(=O)oc2c(O)c(O)ccc12 (configuration not stated) | 31.1% (active) |
| Fc1ccc2nc(COCc3nc4ccc(F)cc4[nH]3)[nH]c2c1 | -7.17% (inactive) |
| CN(C)CCCN(Cc1cc2cc3c(cc2[nH]c1=O)OCCO3)C(=O)NC1CCCCC1 | 1.3% (inactive) |
| O=C(CCS(=O)(=O)c1ccccc1)Nc1ccc(Cl)c(Cl)c1 | -9.05% (inactive) |
| O=C(Nc1ccccc1[N+](=O)[O-])C1C(c2ccccc2)=C1c1ccccc1 | -0.35% (inactive) |
| Cc1cc2nc3c(=O)[nH]c(=O)nc-3n(C[C@H](O)[C@H](O)[C@H](O)CO)c2cc1C | 15.4% (inactive) |
| CCOC(=O)C1CCN(C(=O)C(C)(C)NC(=O)Nc2ccccc2Cl)CC1 | -3.65% (inactive) |
| CCOc1ccc2nc(Nc3nc4ccc(NC(C)=O)cc4s3)sc2c1 | 35.1% (active) |
| COCC(=O)Nc1c(C(=O)N2CCCC2)oc2ccccc12 | -0.25% (inactive) |
| C=C1c2c(Cl)ccc(O)c2C(O)=C2C(=O)[C@]3(O)C(O)=C(C(N)=O)C(=O)[C@@H](N(C)C)[C@@H]3[C@@H](O)C12 (some centres not stated) | 69.7% (active) |
| Cc1ccc(S(=O)(=O)N2CCOCC2)cc1NC(=O)c1ccncc1 | -3.76% (inactive) |

| Compound | inhibition |
| --- | --- |
| CN1CCN(C(=O)C(=O)c2cn(CC(=O)N3CCCC3)c3ccccc23)CC1 | 8.39% (inactive) |
| C[C@H]1[C@H](NC(=O)c2cccc(N(C)C)c2)CC[C@@]23CCCN2C(=O)CCC[C@@H]13 | 4.02% (inactive) |
| CC1(C)OC(=O)C2=C(C[C@@H](C3CC3)O[C@H]2CCc2cccc(Cl)c2)O1 | -7.3% (inactive) |
| Cc1cc(C)n2ncc(C(=O)Nc3ccc4c(c3)OCCO4)c2n1 | 1.04% (inactive) |
| COc1cccc2c(C)c(C(=O)O)[nH]c12 | 35.9% (active) |
| Cc1ccc(C)c(NC(=O)CCS(=O)(=O)c2ccccc2)c1 | -4.18% (inactive) |
| Oc1ccc(/C=N/Nc2ccc(C(F)(F)F)cn2)cc1O | 36.2% (active) |
| COc1ccc(Cc2nc3ccc(C(=O)N4CCC(N(C)C)C4)cc3o2)cc1 (configuration not stated) | -2.59% (inactive) |
| CC(NC(=O)CCCC1CCCCC1)c1ccc(S(N)(=O)=O)cc1 (configuration not stated) | -16% (inactive) |
| CCc1ccc(-c2nn(-c3ccccc3C)cc2C(=O)N2CCN(C3CCS(=O)(=O)C3)CC2)cc1 (configuration not stated) | 5.26% (inactive) |
| O=C(CSc1nnc(-c2cccc(Cl)c2)n1Cc1ccco1)Nc1ccc(OCc2ccccc2)cc1 | 4.02% (inactive) |
| CCOC(=O)C1CCN(C(=O)C2(NC(=O)Nc3cccc(F)c3)CCCCC2)CC1 | -0.97% (inactive) |
| Cc1ccc(NC2CCCN(C(=O)CCC3(C)CC3)C2)cc1C (configuration not stated) | 8.21% (inactive) |
| CN1CCN(C(=O)c2cnn(-c3ccccc3)c2NC(=O)c2ccc([N+](=O)[O-])cc2)CC1 | -2.86% (inactive) |
| CCOC(=O)[C@]12CCCC3=C1N(CCC3)C(=O)[C@@H](CC(=O)NCc1cccs1)C2 | -5.06% (inactive) |
| Cc1cc(/C=N/Nc2ccc([N+](=O)[O-])cn2)c(C)n1-c1cccc(C(=O)O)c1 | 45.6% (active) |
| Cc1ccc(Cn2cc(CN3[C@@H](CC(C)C)COc4ccc(Cl)cc4S3(=O)=O)nn2)cc1 | 4.37% (inactive) |
| NNc1nc2c(Cl)cccc2s1 | 70.2% (active) |
| CN(C)c1ccc(C(CC(=O)O)C(=O)O)cc1 (configuration not stated) | 24.1% (inactive) |
| COCCNC(=O)Nc1ccc2nc(-c3ccco3)c(-c3ccco3)nc2c1 | 50.8% (active) |
| C=CCN1C(C(=O)OC)CN(Cc2cn(Cc3ccccc3)nn2)CCS1(=O)=O (configuration not stated) | -0.95% (inactive) |
| COc1ccc(C(CC(=O)c2ccccc2)S(=O)(=O)c2ccccc2)cc1 (configuration not stated) | -2.98% (inactive) |

| Compound | inhibition |
| --- | --- |
| O=Nc1c(O)cc(O)c2ccccc12 | 55.7% (active) |
| CCCCCCSc1ccc(-c2nc3ccc(Cl)cn3c2NCc2ccccc2)cc1 | 30.7% (active) |
| COC(=O)c1cc2c(c3c4cc(F)ccc4n(S(=O)(=O)c4ccccc4)c13)C(=O)N(Cc1ccccc1OC)C2 | -11.3% (inactive) |
| O=C(/C=C/c1ccc([N+](=O)[O-])cc1)NCCSCc1ccco1 | -1.92% (inactive) |
| COCCNC(=S)c1ccc(OC)cc1 | 4.41% (inactive) |
| COc1ccc(/C=C/c2nnc(NC(=O)C(C)C)s2)cc1 | -1.43% (inactive) |
| COC(=O)[C@H](C(C)C)N(CCc1cn(Cc2ccccc2)nn1)S(=O)(=O)c1ccc(F)cc1Br | -6.45% (inactive) |
| CCOC(=O)/C=C/c1ccc(C(F)(F)F)cc1S(=O)(=O)NC(C)(C)C | -26.5% (inactive) |
| CCOCCCNC(=O)C(NC(=O)c1ccccc1O)c1ccccc1 (configuration not stated) | -0.7% (inactive) |
| FC(F)(F)c1cccc(NC(=S)OC2CCC23CCC(c2ccccc2)CC3)c1 (configuration not stated) | -21.8% (inactive) |
| Cc1oc2cc([N+](=O)[O-])c(O)c([N+](=O)[O-])c2c1C(=O)c1ccc(Br)cc1 | 8.71% (inactive) |
| CC1CCN(c2ccc(C(=O)Nc3nnc(C4CC4)s3)cc2[N+](=O)[O-])CC1 | 2.94% (inactive) |
| COc1ccc(C#CCNCc2ccc(OC)cc2OC)cc1 | -4.3% (inactive) |
| CC(C)COC(=O)n1c(=O)oc2ccc(S(=O)(=O)N3CCCCC3)cc21 | 42.3% (active) |
| Nc1ccc2nc3c(=O)[nH]c(=S)[nH]c3nc2c1 | 53.6% (active) |
| CC(=O)Nc1ccc(NC(=O)c2ccc3c(c2)C(=O)N(c2ccccc2C)C3=O)cc1 | -1.82% (inactive) |
| Cc1ccc(S(=O)(=O)N(C)C)cc1NC(=O)COC(=O)C1COc2ccccc2O1 (configuration not stated) | -2.17% (inactive) |
| Clc1ccccc1CSc1nnc(-c2ccco2)c(-c2ccco2)n1 | 38.9% (active) |
| CS(=O)(=O)N1CCCC(C(=O)Nc2ccccc2C(F)(F)F)C1 (configuration not stated) | -11.1% (inactive) |
| COc1ccc(OC)c(NC(=O)c2ccc3c(c2)C(=O)N(c2ccc(OC(C)=O)cc2)C3=O)c1 | 3.91% (inactive) |
| COc1cc(C(=S)NC2CCCCC2)ccc1O | 0.73% (inactive) |
